# S1P1 ag-PAM – S1P1 agonists and agonism potentiators, primary screen, cell-based, primary and confirmation screens, CRE-bla reporter. Sphingosine 1-phosphate receptor 1 (Homo sapiens), P21453. S1P1 CRE-bla cells, forskolin, beta-lactamase FRET, potentiator mode; S1P1 agonist co-added at EC20, 2 nM; 100% = saturating reference agonist, 0% = basal. activation, % at 9.5 µM. 0.57% of 56,000 active. AID 449, 2006;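 active = activation above a cutoff set at the mean activation of all tested compounds plus 3 SD, cut at about 54% in these data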;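 note: forskolin at 4 µM as EC80 and the EC20 agonist is SEW2871; 100% = SEW2871 at its EC100 plus forskolin at EC80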
# Target sequence (P21453 whole entry, looked up): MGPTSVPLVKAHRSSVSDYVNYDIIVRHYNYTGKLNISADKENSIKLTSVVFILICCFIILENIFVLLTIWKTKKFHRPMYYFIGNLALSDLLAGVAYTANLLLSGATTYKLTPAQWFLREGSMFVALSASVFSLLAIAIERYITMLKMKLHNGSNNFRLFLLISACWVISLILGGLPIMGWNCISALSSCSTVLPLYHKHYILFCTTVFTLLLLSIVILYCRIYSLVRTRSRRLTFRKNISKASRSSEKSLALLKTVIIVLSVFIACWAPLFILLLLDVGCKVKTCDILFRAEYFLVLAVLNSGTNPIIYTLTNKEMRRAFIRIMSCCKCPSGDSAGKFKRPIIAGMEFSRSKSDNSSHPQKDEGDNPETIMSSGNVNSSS
# HTR1E agonist – 5-HT1E receptor agonists, primary screen, cell-based, HTS | 5-hydroxytryptamine receptor 1E (Homo sapiens), P28566 | AID 574, 2007 | CHO 5-HT1E Ga15 NFAT-bla reporter, FRET; 0% DMSO wells, 100% control agonist wells | activation, % at 6 µM | 0.69% of 65,000 active;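 active = activation above a set limit, the screen-wide mean activation plus 3 SD, cut at about 8.5% in these data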;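 note: 100% = positive control agonist at 1 µM giving full maximal response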
# S1P3 agonist – human S1P3 receptor agonists, primary screen, cell-based, primary and confirmation, NFAT-BLA reporter; Sphingosine 1-phosphate receptor 3 (Homo sapiens), Q99500; S1P3 NFAT-BLA reporter cells, agonism, FRET ratio; relative to 1 µM S1P, basal subtracted; activation, % at 4.5 µM; 0.1% of 60,000 active;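 active = activation above the screen-wide mean plus 3 SD, cut at about 4.5% in these data, passing the limit was not always enough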
#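 Measure – % activation relative to 1 µM S1P (100%), per plate · System – stable CHO line with human S1P3, Gα16, NFAT-BLA reporter · Timing – cells plated overnight, compound 4 h 37 °C, substrate 2 h RT · Technique – fluorescent BLA substrate, ex 405 nm, em 460/535 nm ratio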
# 5HT1a antag – human 5-HT1a receptor antagonists, primary screen, cell-based, CHO, Ga15 NFAT-bla reporter | inhibition, % at 10 µM | 0.68% of 62,000 active | CHO 5-HT1a Ga15 NFAT-bla reporter, antagonist mode | AID 612, 2007 | 5-hydroxytryptamine receptor 1A (Homo sapiens), P08908;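 active = inhibition above the mean of all tested compounds plus 3 SD, cut at about 43% in these data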;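 note: receptor stimulated by 5-CT agonist at 100 nM near EC80; beta-lactamase reporter measured by ratiometric fluorescence of a cleavable substrate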
# 5HT1a ag – human 5-HT1a receptor agonists, primary screen, cell-based, CHO, Ga15 NFAT-bla reporter; 5-hydroxytryptamine receptor 1A (Homo sapiens), P08908; CHO 5-HT1a Ga15 NFAT-bla reporter, FRET ratio; 0% basal, 100% maximal reference agonist; activation, % at 10 µM; 0.56% of 65,000 active;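 active = activation above the screen-wide mean activation plus 3 SD, cut at about 19% in these data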;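 note: 0% = DMSO wells and 100% = 5-CT at EC100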
# HTR1E antagonist – 5-HT1E receptor antagonists, primary screen, cell-based, HTS | inhibition, % at 6 µM | CHO 5-HT1E Ga15 NFAT-bla reporter, FRET, antagonist | 0.99% of 65,000 active | 5-hydroxytryptamine receptor 1E (Homo sapiens), P28566;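 active = inhibition above a set limit, the mean inhibition across every tested compound plus 3 SD, cut at about 29% in these data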;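 note: signal is the 460 over 535 nm emission ratio of beta-lactamase substrate; 0% = agonist plus DMSO wells and 100% = wells without agonist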
# * hit, by the source's call; . = not tested or not shown. The list is not random: actives were taken first. Their share in the collection is about 3%.
SMILES,S1P1 ag-PAM,HTR1E agonist,S1P3 agonist,5HT1a antag,5HT1a ag,HTR1E antagonist
Cc1c(OCC(F)(F)F)ccnc1CS(=O)c1nc2ccccc2[nH]1 (centres undefined),-3,0,-3,.,-2,2
O=C(NCc1ccco1)C(C(=O)c1ccc(F)cc1)n1ccccc1=O (centres undefined),15,0,0,12,-2,-3
CCc1ccc(N2CC(C(=O)Nc3ccccc3F)CC2=O)cc1 (centres undefined),2,1,-1,1,-3,-7
COc1ccc(C2=NOC(C(=O)NCC(C)C)C2)cc1 (centres undefined),0,0,0,7,0,-4
Cc1cc(=O)[nH]c(SCC2COC3(CCCCC3)O2)n1 (centres undefined),-12,0,-1,4,-2,-6
O=C(Nc1ccccc1NC(=O)NC1CCCCC1)NC1CCCCC1,.,1,0,7,-5,56*
COc1nc(NCCC2=CCCCC2)nc(OC)n1,.,0,-1,-14,51*,3
CC1(CCC#N)N=C(SCCC#N)N(c2ccccc2)C1=O (centres undefined),-9,0,0,7,-1,-2
COc1ccc(C2=CC(c3ccc(Cl)cc3)n3cnnc3N2)cc1OC (centres undefined),.,-1,.,40,-7,35*
Cc1nn(-c2ccc(F)cc2)c2nc(N)c(C#N)c(-c3cccs3)c12,24,-2,0,29,3,36*
Cc1ccc(S(=O)(=O)C(C#N)c2nc3ccccc3nc2N2CCCCC2)cc1 (centres undefined),.,1,.,3,3,-7
O=C(Cn1cc2c(n1)CCCCC2)NC1CCN(Cc2ccccc2)CC1,-9,0,1,7,29*,-1
CCN(CC)c1ccc2c(C)c(CN3CCOCC3)c(=O)oc2c1,-65,6,2,-43,23*,-16
N#Cc1nc(COc2ccccc2)oc1N1CCN(Cc2ccccc2)CC1,3,-2,-1,46*,-5,5
CCOC(=O)c1c(NC(=O)CSc2n[nH]c(-c3ccco3)n2)sc(C)c1C,-2,0,0,22,2,44*
COC(=O)c1cc(Br)c(=O)n(CC(C)C)c1,-1,9.5*,-1,0,0,-5
CC(CCc1ccccc1)NC(=O)CSc1nc(N)cc(N)n1 (centres undefined),9,58*,0,3,1,-5
COc1cc(OC)cc(C(=O)Nc2ccc(-n3cnnn3)c(C)c2)c1,15,36*,0,17,-5,22
CC(C)(C)c1ccc(-c2nc(C#N)c(NCc3ccncc3)o2)cc1,2,1,-2,6,0,-12
O=S(=O)(Nc1cccc2cccnc12)c1ccc(S(=O)(=O)N2CCCC2)cc1,23,-1,0,30,-1,32*
Cc1nc(Nc2ccc(S(N)(=O)=O)cc2)oc1C,-24,0,-1,-5,-2,2
Cc1noc(C)c1COc1cccc(C(=O)OCC(=O)N2CC(=O)Nc3ccccc32)c1,4,-1,-1,32,-2,38*
Cc1ccc(-c2noc(CCC(=O)NCCN3CCN(Cc4ccccc4)CC3)n2)cc1,-11,0,0,13,-3,2
CCOC(=O)CC1=CSC2=NS(=O)(=O)CCN12,-11,-1,0,4,-1,-6
CC(C)C[C@H](N)c1nnc(S(=O)(=O)Cc2ccc(F)cc2)o1,5,0,-2,88*,0,43*
SMILES,S1P1 ag-PAM,HTR1E agonist,S1P3 agonist,5HT1a antag,5HT1a ag,HTR1E antagonist
O=C(CN1CCN(Cc2ccccc2)CC1)c1ccc(Br)cc1,-3,2,-1,-2,22*,-4
O=C(Nc1nc(-c2ccccn2)cs1)c1ccc(Cl)s1,50,1,-2,28,-2,44*
O=C(N1CCN(c2ccccn2)CC1)N1c2ccccc2Sc2ccccc21,8,0,-1,48*,0,37*
C/C(=C\C(=O)Nc1nccs1)c1ccccc1,21,1,0,10,1,2
Cc1ccc2cc(CCNC(=O)c3ccco3)c(=O)[nH]c2c1C,32,1,-1,-2,-2,-2
CSc1nnc(Cn2c(=O)sc3ccccc32)n1-c1ccccc1C,-6,1,1,9,2,-14
COc1cccc(-n2c(SCC(=O)NCCC3=CCCCC3)nc3n[nH]c(C)c3c2=N)c1,-33,1,0,-13,0,-8
COc1ccccc1N1CCN(CC(=O)Nc2cc(F)ccc2C)CC1,.,-1,.,43*,0,-10
CCn1nnc(NC(=O)c2cc3ccccc3o2)n1,-6,0,0,-10,-2,-4
CCn1c(SCC(=O)Nc2nc3ccccc3s2)nc2c(c1=O)SC(C)C2 (centres undefined),46,-1,0,-16,0,-11
CC(=O)N1C=CN(C(C)=O)C(c2cn(C)c3ccccc23)C1c1cn(C)c2ccccc12 (centres undefined),69*,-1,-2,29,-3,-6
CCN1CCN(c2ncc(C(=O)Nc3cc(Cl)ccc3OC)c3ccccc23)CC1,22,40*,-1,-10,0,20
CCCN(CCC)C(=O)c1c(C)[nH]c(C(=O)OCC)c1C,-3,1,-1,-7,0,-9
N#Cc1nc(-c2ccc(OCc3ccccc3)cc2)oc1NCc1ccco1,-16,0,0,-23,1,-14
CCOC(=O)CN1C(=O)C(C)(C)Oc2ccc(C(=O)Nc3ccccc3OC)cc21,90*,-2,0,-2,1,3
CCCN1CCN(CCCNC(=O)Cn2cc3c(n2)CCCC3)CC1,-33,-1,0,10,-2,-4
Cc1cc(NC(=O)COC(=O)c2ccc(S(=O)(=O)N3CCCc4ccccc43)cc2)no1,-7,-1,-1,11,-4,32*
O=C(c1ccco1)N1CCN(/C(=N/S(=O)(=O)c2cccs2)c2ccccc2Cl)CC1,4,0,0,-10,29*,-13
Cc1sc2nc(C3CC3)nc(NCCNS(C)(=O)=O)c2c1C,6,0,0,0,-2,39*

# Source: PubChem
